Activity calls are given as the source filed them. The rule behind the calls is not given here.
How the values were obtained:
A549 = assay: Growth inhibition of human A549 cells measured after 48 hrs by SRB colorimetric assay; format: functional
Outline: (§1)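 NCI-based protocol with sulforhodamine B read-out. Seeded 2500 (A549, HBL-100, HeLa, SW1573), 5000 (T-47D, WiDr, SW1573/P-gp) or 7000 (BJ-hTERT) cells/well. Exposed 48 h to serial decimal dilutions, 0.001–100 μM, from 40 mM DMSO stock. GI50 by NCI formulas; mean of three or more experiments ± SD.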

T47D = assay: Growth inhibition of human T47D cells measured after 48 hrs by SRB colorimetric assay; format: functional; outline: as §1
WiDr = assay: Growth inhibition of human WiDr cells measured after 48 hrs by SRB colorimetric assay; format: functional; outline: as §1
hTERT-BJ = assay: Growth inhibition of human hTERT-BJ cells measured after 48 hrs by SRB colorimetric assay; format: functional
Outline: as §1, with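 “read-out. Cells grown in RPMI 1640 with 5% FBS and 1 mM glutamine at 37 °C, 5% CO₂.” for “read-out.”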

SW1573 [1] = assay: Growth inhibition of human SW1573 cells measured after 48 hrs in absence of verapamil by SRB colorimetric assay; format: functional
Outline: as §1, with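 “read-out. Cells grown in RPMI 1640 with 5% FBS and 1 mM glutamine at 37 °C, 5% CO₂.” for “read-out.”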

SW1573 [2] = assay: Growth inhibition of human SW1573 cells overexpressing P-glycoprotein measured after 48 hrs in absence of verapamil by SRB colorimetric assay; format: functional
Outline: as §1, with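 “read-out. Cells grown in RPMI 1640 with 5% FBS and 1 mM glutamine at 37 °C, 5% CO₂.” for “read-out.”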

SW1573 [3] = assay: Growth inhibition of human SW1573 cells measured after 48 hrs in presence of verapamil by SRB colorimetric assay; format: functional
Outline: as §1, with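 “read-out. Cells grown in RPMI 1640 with 5% FBS and 1 mM glutamine at 37 °C, 5% CO₂.” for “read-out.”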

SW1573 [4] = assay: Growth inhibition of human SW1573 cells overexpressing P-glycoprotein measured after 48 hrs in presence of verapamil by SRB colorimetric assay; format: functional
Outline: as §1, with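 “read-out. Cells grown in RPMI 1640 with 5% FBS and 1 mM glutamine at 37 °C, 5% CO₂.” for “read-out.”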

[5] = Resistance factor, ratio of GI50 for growth inhibition of human SW1573 cells overexpressing P-glycoprotein measured after 48 hrs in absence of verapamil to GI50 for growth inhibition of human SW1573 cells measured after 48 hrs in absence of verapamil; format: functional
Outline: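 Resistance factor: GI50 in P-gp-overexpressing SW1573 divided by GI50 in parental SW1573, each from 48 h SRB growth-inhibition assay without verapamil. Values are means of three or more independent experiments.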

[6] = Resistance factor, ratio of GI50 for growth inhibition of human SW1573 cells overexpressing P-glycoprotein measured after 48 hrs in presence of verapamil to GI50 for growth inhibition of human SW1573 cells measured after 48 hrs in presence of verapamil; format: functional
Outline: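 SW1573 parental and P-gp-overexpressing cells given 48 h exposure to serial dilutions (0.001–100 μM) in medium containing verapamil at a final 10 μM as P-gp transport inhibitor. SRB read-out, GI50 by NCI formulas. Resistance factor taken as GI50 in SW1573/P-gp divided by GI50 in SW1573.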

SW1573 [7] = assay: Inhibition of colony formation in human SW1573 cells assessed as reduction in number of colonies at one third of GI50 concentration measured after 7 days by crystal violet staining based analysis; format: functional, cell-based; conditions: time 7.0 day
Outline: (§2)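 HeLa and SW1573 seeded at 400 cells/well, dosed next day at GI50/3 and GI50 for the given line. Exposed seven days, fixed in methanol, stained with 0.5% w/v crystal violet. Colonies counted by automatic image segmentation.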

SW1573 [8] = assay: Inhibition of colony formation in human SW1573 cells assessed as reduction in colony size at GI50 concentration measured after 7 days by crystal violet staining based analysis; format: functional, cell-based; conditions: time 7.0 day; outline: as §2
SW1573 [9] = assay: Inhibition of colony formation in human SW1573 cells assessed as reduction in colony size at one third of GI50 concentration measured after 7 days by crystal violet staining based analysis; format: functional, cell-based; conditions: time 7.0 day; outline: as §2
HeLa [10] = assay: Induction of apoptosis in human HeLa cells assessed as membrane blebbing at 20 uM measured upto 15 hrs by microscopy based analysis; format: functional, cell-based
Outline: (§3)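 HeLa and SW1573 seeded at 100,000 cells/dish. After 24 h, medium switched to phenol-red-free RPMI 1640 and 20 μM added. Label-free holotomographic 3D live imaging of a 236 × 236 μm field, 10–20 cells initially, every 3 min for 15 h. Average dry mass density measured per cell at each cycle; morphology scored against untreated cells.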

HeLa [11] = assay: Induction of morphological changes in human HeLa cells assessed as increase in average dry mass density at 20 uM measured after 15 hrs by imaging based analysis; format: functional, cell-based; outline: as §3
HeLa [12] = assay: Induction of morphological changes in human HeLa cells assessed as formation of apoptotic bodies at 20 uM measured after 5 hrs by microscopy based analysis; format: functional, cell-based; outline: as §3
HeLa [13] = assay: Induction of morphological changes in human HeLa cells assessed as release of cellular content at 20 uM measured after 12 hrs by imaging based analysis; format: functional, cell-based; outline: as §3
HeLa [14] = assay: Induction of morphological changes in human HeLa cells assessed as signal transition to necrotic stage at 20 uM measured after 12 hrs by imaging based analysis; format: functional, cell-based; outline: as §3
BV-2 [15] = assay: Cytotoxicity against mouse BV-2 cells at 10 uM measured after 24 hr by crystal violet staining based analysis; format: toxicity, cell-based; conditions: bv-2, 24 h
Outline: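 Bv.2 cells grown to 70% confluence, exposed 24 h in serum-free medium to 0.1, 1.0, 10 and 25 μM. Fixed with 1% glutaraldehyde, stained with 0.1% crystal violet, dye released in 10% acetic acid, absorbance 590 nm. Mean ± SEM, n ≥ 3 independent experiments.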

[16] = target: Mitogen-activated protein kinase 14 (Mus musculus) (UniProt P47811); assay: Inhibition of LPS-stimulated p38 alpha phosphorylation in mouse BV-2 cells at 10 uM measured after 30 mins by Western blot analysis; format: cell-based
Sequence of Mitogen-activated protein kinase 14 (Mus musculus) (P47811 whole entry): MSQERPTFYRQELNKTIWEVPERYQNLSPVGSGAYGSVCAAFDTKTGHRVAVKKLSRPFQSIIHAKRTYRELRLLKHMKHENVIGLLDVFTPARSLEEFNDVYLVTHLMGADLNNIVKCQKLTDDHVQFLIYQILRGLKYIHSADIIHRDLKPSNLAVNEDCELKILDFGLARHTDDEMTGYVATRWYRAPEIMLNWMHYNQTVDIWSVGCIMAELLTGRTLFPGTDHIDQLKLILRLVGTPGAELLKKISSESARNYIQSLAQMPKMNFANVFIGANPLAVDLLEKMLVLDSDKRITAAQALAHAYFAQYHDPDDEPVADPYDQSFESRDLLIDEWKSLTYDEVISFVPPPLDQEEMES
Outline: (§4)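 Bv.2 cells exposed with or without LPS for 15–90 min. Protein extracts run on SDS-PAGE, blotted to PVDF, probed with anti-phospho-p38α MAPK and anti-total p38α MAPK (1:1000), ECL detection. Quantified by densitometry, mean ± SEM, n = 3.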

[17] = target: Mitogen-activated protein kinase 14 (Mus musculus) (UniProt P47811); assay: Inhibition of LPS-stimulated p38 alpha phosphorylation in mouse BV-2 cells at 10 uM measured after 15 to 90 mins by Western blot analysis; format: cell-based; conditions: time 15-90 min; outline: as §4
HeLa [18] = assay: Induction of morphological changes in human HeLa cells at 20 uM measured after 12 hrs by imaging based analysis
HeLa [19] = assay: Induction of morphological changes in human HeLa cells assessed as increase in cell shrinkage at 20 uM measured after 12 hrs by imaging based analysis
BV-2 [20] = assay: Protection against LPS induced inflammation in mouse BV-2 cells assessed as decrease in IL1-beta mRNA expression at 10 uM incubated for 24 hrs with LPS stimulation by qRT-PCR analysis
BV-2 [21] = assay: Protection against LPS induced inflammation in mouse BV-2 cells assessed as decrease in Tnf-alpha mRNA expression at 10 uM incubated for 24 hrs with LPS stimulation by qRT-PCR analysis

## CCCCCCCCCCCCS(=O)(=O)[C@@H]1[C@H](F)[C@@H](O)[C@H](O)[C@H]2COC(=O)N21
A549
  GI50: 4.6 µM
T47D
  GI50: 18 µM
WiDr
  GI50: 20 µM
hTERT-BJ
  GI50: 32 µM
SW1573 [1]
  GI50: 3.3 µM
SW1573 [2]
  GI50: 5.3 µM
SW1573 [3]
  GI50: 15 µM
SW1573 [4]
  GI50: 11 µM
[5]
  RatioGI50: 1.6
[6]
  RatioGI50: 0.7
SW1573 [7]
  inhibition: Active
SW1573 [8]
  inhibition: Active
SW1573 [9]
  inhibition: Active
HeLa [10]
  Activity: Active
HeLa [11]
  Activity: Active
HeLa [12]
  Activity: Active
HeLa [13]
  Activity: Active
HeLa [14]
  Activity: Active
BV-2 [15]
  Activity: Non-Toxic
[16]
  inhibition: inactive
[17]
  inhibition: inactive
HeLa [18]
  Activity: Active
HeLa [19]
  Activity: Active
BV-2 [20]
  Activity: Active
BV-2 [21]
  Activity: Active
